Source: ChEMBL document CHEMBL1149815, “New amido derivatives as potential BKCa potassium channel activators. XI” (Eur J Med Chem, 2008)

What was measured:
Type in all cases: tissue-based
[1] = target: Calcium-activated potassium channel subunit alpha-1 (Rattus norvegicus) (UniProt Q62976); assay: (§1) Induction of BK channel mediated vasorelaxation activity in Kcl-induced contraction in Wistar rat aorta
Summary of the method: (§2)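 Endothelium-denuded thoracic aortic rings from male normotensive Wistar rats (250-350 g), equilibrated 60 min. Denudation was confirmed by acetylcholine relaxation below 10% of KCl tone. Rings were precontracted with 20 mM KCl; at plateau, 3-fold increasing concentrations were added cumulatively. Efficacy was maximal relaxation as % of KCl tone. pIC50 was -log molar concentration halving tone, not derived if efficacy was below 50%. 5-10 experiments.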

[2] = target: Calcium-activated potassium channel subunit alpha-1 (Rattus norvegicus, UniProt Q62976); assay: as §1; summary of the method: as §2
[3] = target: Calcium-activated potassium channel subunit alpha-1 (Rattus norvegicus) (UniProt Q62976); assay: Induction of BK channel mediated vasorelaxation activity in Kcl-induced contraction in Wistar rat aorta in presence of IbTX; summary of the method: as §2

Calcium-activated potassium channel subunit alpha-1, sequence (Q62976 whole entry): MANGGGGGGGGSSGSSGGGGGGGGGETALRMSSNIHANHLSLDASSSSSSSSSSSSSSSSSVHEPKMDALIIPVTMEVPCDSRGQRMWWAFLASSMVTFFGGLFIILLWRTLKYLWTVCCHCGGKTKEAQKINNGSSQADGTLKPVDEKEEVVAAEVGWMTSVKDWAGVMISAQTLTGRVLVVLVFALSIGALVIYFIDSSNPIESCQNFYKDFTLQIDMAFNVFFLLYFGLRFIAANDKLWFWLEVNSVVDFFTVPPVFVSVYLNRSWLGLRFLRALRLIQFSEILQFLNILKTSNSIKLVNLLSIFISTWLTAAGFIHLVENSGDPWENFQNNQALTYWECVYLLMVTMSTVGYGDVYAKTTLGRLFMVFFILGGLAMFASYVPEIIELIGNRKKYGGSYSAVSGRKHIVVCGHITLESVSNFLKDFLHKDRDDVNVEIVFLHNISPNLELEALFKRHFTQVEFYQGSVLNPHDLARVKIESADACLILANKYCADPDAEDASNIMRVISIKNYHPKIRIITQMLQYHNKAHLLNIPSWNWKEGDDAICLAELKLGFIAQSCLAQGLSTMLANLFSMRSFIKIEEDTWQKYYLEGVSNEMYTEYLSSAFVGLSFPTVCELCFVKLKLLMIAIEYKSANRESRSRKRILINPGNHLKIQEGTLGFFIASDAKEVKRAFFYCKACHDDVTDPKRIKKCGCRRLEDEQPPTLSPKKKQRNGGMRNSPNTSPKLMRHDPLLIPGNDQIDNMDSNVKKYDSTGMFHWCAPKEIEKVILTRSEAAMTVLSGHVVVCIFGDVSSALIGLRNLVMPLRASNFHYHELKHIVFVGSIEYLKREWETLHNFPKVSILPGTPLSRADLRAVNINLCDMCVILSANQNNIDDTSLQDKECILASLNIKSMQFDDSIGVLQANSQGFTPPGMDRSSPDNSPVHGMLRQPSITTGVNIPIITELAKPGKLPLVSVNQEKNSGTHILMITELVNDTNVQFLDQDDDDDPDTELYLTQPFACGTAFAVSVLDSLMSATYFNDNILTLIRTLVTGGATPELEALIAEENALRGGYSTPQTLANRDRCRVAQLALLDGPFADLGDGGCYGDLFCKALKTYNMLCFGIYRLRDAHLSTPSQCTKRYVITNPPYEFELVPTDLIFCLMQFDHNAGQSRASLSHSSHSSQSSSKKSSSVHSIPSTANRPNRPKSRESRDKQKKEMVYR
Calcium-activated potassium channel subunit alpha-1 (Rattus norvegicus), sequence (Q62976 whole entry): as above

Row | Emax [1] | IC50 [2] | Emax [3] | Compound
1 | 23% | – | – | COc1ccccc1C(=O)NCc1ccccc1
2 | 61% | 24.5 µM | – | COc1ccccc1CC(=O)Nc1cc(C)ccc1O
3 | 40% | – | – | COc1ccccc1CNC(=O)Cc1ccccc1O
4 | 55% | 27.5 µM | – | O=C(Cc1ccccc1C(F)(F)F)Nc1ccccc1F
5 | 22% | – | – | COc1ccccc1CNC(=O)Cc1ccccc1OC
6 | 47% | – | – | O=C(NCc1ccccc1[N+](=O)[O-])c1ccccc1O
7 | 43% | – | – | O=C(Cc1ccccc1O)Nc1ccccc1F
8 | 33% | – | – | O=C(Cc1ccccc1O)NCc1ccccc1
9 | 50% | – | – | O=C(Cc1ccccc1C(F)(F)F)Nc1cc(Cl)ccc1O
10 | 79% | 22.9 µM | – | O=C(Cc1ccccc1O)Nc1ccc([N+](=O)[O-])cc1
11 | – | 4.37 µM | – | O=c1[nH]c2cc(C(F)(F)F)ccc2n1-c1cc(C(F)(F)F)ccc1O
12 | 25% | – | – | COc1ccccc1CC(=O)NCc1ccccc1
13 | 29% | – | – | COc1ccccc1CC(=O)Nc1ccc([N+](=O)[O-])cc1
14 | 29% | – | – | COc1ccccc1C(=O)NCc1ccccc1[N+](=O)[O-]
15 | 84% | 20 µM | 32% | Cc1cc([N+](=O)[O-])ccc1NC(=O)Cc1ccccc1O
16 | 47% | – | – | O=C(NCc1ccccc1)c1ccccc1O
17 | 28% | – | – | COc1ccccc1CC(=O)Nc1ccccc1F
18 | 16% | – | – | COc1ccccc1CNC(=O)c1ccccc1OC
19 | 21% | – | – | COc1ccccc1CC(=O)Nc1cc([N+](=O)[O-])ccc1OC
20 | 37% | – | – | COc1ccccc1CC(=O)Nc1cc(Cl)ccc1O
21 | 40% | – | – | O=C(Cc1ccccc1O)Nc1ccccc1
22 | 82% | 18.2 µM | – | COc1ccc([N+](=O)[O-])cc1NC(=O)Cc1ccccc1O
23 | 40% | – | – | O=C(Cc1ccccc1O)NCc1ccccc1[N+](=O)[O-]
